Screening data (PubChem)
PLCg1 inh = blocks human PLC-gamma1 enzyme activity; P19174; purified PLC-gamma1, fluorogenic substrate, fluorescence; inhibition, % at 12.2 µM; 370,000 tested, 0.84% active; AID 720700; in the data active means inhibition above about 9.5%
sPLA2-III inh = Inhibits HGIII-sPLA2 liposome hydrolysis, primary screen; QFRET BODIPY PC-A2 liposome hydrolysis, fluorescence; inhibition, % at 12.2 µM; AID 743126; 370,000 tested, 0.56% active; Q9NZ20;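 active means inhibition above mean plus 3 SD of compounds lying within the high and low control bounds, cut at about 19% in these data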;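 further: 0% = median of test compound wells and 100% = no enzyme DMSO wells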
PLCb3 inh = blocks human PLC-beta3 enzyme activity; Purified PLC-beta3, fluorogenic substrate, fluorescence; inhibition, % at 12.2 µM; 370,000 tested, 0.18% active; AID 720704;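 further: 0% = median of compound wells on plate and 100% = full blocker control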
Target sequence (Q01970 whole entry, looked up): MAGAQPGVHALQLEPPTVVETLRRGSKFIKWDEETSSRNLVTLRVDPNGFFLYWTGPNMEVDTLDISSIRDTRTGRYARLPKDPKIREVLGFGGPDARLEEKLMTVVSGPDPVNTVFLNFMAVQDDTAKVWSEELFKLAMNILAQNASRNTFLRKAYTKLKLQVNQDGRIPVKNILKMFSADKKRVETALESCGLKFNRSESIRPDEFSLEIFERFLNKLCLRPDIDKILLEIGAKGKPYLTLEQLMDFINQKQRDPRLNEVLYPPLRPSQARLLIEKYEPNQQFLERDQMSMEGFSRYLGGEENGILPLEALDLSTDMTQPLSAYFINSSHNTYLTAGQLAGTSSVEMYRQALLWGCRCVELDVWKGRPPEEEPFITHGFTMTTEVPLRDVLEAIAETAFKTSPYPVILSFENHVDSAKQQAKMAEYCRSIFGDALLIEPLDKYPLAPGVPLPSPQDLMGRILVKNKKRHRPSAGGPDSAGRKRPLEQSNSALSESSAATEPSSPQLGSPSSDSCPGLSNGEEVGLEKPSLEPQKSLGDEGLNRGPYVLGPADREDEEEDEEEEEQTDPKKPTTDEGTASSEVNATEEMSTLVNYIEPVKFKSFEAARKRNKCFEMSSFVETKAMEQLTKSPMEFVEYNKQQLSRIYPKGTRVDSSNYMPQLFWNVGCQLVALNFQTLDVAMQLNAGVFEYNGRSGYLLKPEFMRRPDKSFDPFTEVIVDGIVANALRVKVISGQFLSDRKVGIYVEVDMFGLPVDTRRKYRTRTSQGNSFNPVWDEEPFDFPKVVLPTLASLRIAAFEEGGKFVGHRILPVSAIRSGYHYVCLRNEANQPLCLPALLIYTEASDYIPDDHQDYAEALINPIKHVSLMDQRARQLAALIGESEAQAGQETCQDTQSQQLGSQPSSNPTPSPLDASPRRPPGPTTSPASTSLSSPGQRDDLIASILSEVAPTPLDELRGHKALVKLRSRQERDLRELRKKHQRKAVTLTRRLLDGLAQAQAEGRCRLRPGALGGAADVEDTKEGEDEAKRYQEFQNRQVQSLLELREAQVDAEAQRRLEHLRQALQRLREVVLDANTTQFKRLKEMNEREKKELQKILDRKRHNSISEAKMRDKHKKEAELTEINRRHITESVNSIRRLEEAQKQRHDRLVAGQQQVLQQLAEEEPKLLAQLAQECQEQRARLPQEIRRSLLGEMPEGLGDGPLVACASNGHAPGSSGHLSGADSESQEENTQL
proCasp7 act = counter-screen: procaspase-7 (human) activation. activation, % at 8.5 µM. P55210. AID 463210. recombinant procaspase-7, Ac-DEVD-pNA absorbance 405 nm; D23A/D198A/D206A triple mutant, cannot self-cleave; scale: DMSO 0, 5 µM enzyme 100. 330,000 tested, 0.093% active;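 active means percent activation above the screen-wide mean plus 3 SD, cut at about 25% in these data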
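Assay system: Uncleavable procaspase-7 mutant enzyme; Input: 2 µM procaspase-7 mutant as dispensed; Also added: DEVD-pNA substrate; Medium: Zinc-free HEPES pH 7.4 with 300 mM NaCl, 0.01% Triton X-100; Timing: 1 h compound preincubation, 2 h substrate cleavage, 25 °C; Measured by: Epi-absorbance of released pNA at 405 nm, two timepoints.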
proCasp3 act = activates human procaspase-3. P42574. recombinant procaspase-3 D3A, Ac-DEVD-pNA absorbance 405 nm. activation, % at 8.5 µM. 330,000 tested, 0.11% active. AID 463141;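 active means activation above the mean of all tested compounds plus 3 SD, cut at about 21% in these data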;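 further: 0% = DMSO alone and 100% = DMSO wells spiked with extra 5 µM PC-3 D3A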
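Assay system: Autoprocessing-dead procaspase-3 D3A mutant enzyme; also added: Ac-DEVD-pNA; doses: one concentration, 8.5 µM nominal, 0.8% DMSO; times: 1 h compound preincubation, 2 h substrate hydrolysis at 25 °C; technique: 405 nm absorbance of p-nitroaniline, reads at 0 and 120 min; measure: % activation between DMSO and enzyme-spiked controls; repeats: single replicate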
PLCgamma1 ctr = counter-screen for PLC-beta3 inhibitors: inhibitors of human PLC-gamma1; 3,300 tested, 3.1% active; shares compounds with PLCg1 inh; purified PLC-gamma1, fluorogenic substrate, fluorescence; AID 743258; inhibition, % at 12.3 µM; in the data active means inhibition above about 9.5%
PLCb3 confirm = confirmation of human PLC-beta3 inhibitors. shares compounds with PLCg1 inh. purified PLC-beta3, fluorogenic substrate fluorescence. inhibition, % at 12.3 µM. 3,300 tested, 1% active. AID 743261
* hit, by the source's call; x = no result shown. This is a sample that favours compounds with a hit; in the whole collection about 1.6% have one here. Unless noted, no stated cut-off is given here; in the data, active means inhibition above about 11%; inactive means the rest.

SMILES | PLCg1 inh | sPLA2-III inh | PLCb3 inh | proCasp7 act | proCasp3 act | PLCgamma1 ctr | PLCb3 confirm
CC(=O)Nc1ccc(CNc2nc(NC(C)C)nc3ccsc23)cc1 | 10.9* | 4.7 | -4.1 | x | x | 1.6 | -3.8
COc1ccc2cc3[n+](cc2c1O)CCc1cc2c(cc1-3)OCO2 | -91.6 | 7.5 | -117.0 | x | x | x | x
CNC(=O)c1c(C)[nH]c(=S)c(C#N)c1-c1ccco1 | -102.3 | 0.1 | -153.3 | -34.2 | -22.0 | x | x
Cc1ccc(NC(=O)c2cnn(-c3ccccc3)c2C)cc1 | 2.4 | -6.7 | 0.3 | -4.1 | -4.1 | x | x
CC(C)NC(=O)C1(C)Cc2c(-c3ccc(C(N)=O)cc3)ccnc2O1 (stereo unspecified) | 1.4 | 9.1 | 12.4* | x | x | -6.5 | -1.6
Cc1ccc(C(=O)COC(=O)CNC(=O)c2ccccc2)s1 | 0.3 | 2.8 | -2.0 | -12.4 | 5.0 | x | x
Cc1ccc(Cn2c(=S)[nH]c3ccccc3c2=O)cc1 | -1.5 | 7.8 | -3.1 | -1.7 | -13.2 | x | x
Cc1ccsc1/C=N/NC(=S)NCCc1ccccc1 | 0.8 | 16.8 | -5.4 | 3.7 | 1.7 | x | x
O=C(NC(=S)Nc1ccc(NC(=O)c2cccs2)cc1)c1ccco1 | 6.7 | 4.3 | 14.8* | -11.4 | -4.2 | -0.2 | 5.2
COc1ccc(OC)c(NC(=O)CC2SC(=Nc3ccc(F)cc3)N(CCC3=CCCCC3)C2=O)c1 (stereo unspecified) | 11.0* | -9.0 | 4.2 | 18.2 | 11.0 | 1.2 | -3.9
Cc1ccccc1NS(=O)(=O)c1ccc(C)c(NS(C)(=O)=O)c1C | 9.9* | -4.7 | -1.5 | 6.2 | 2.9 | 2.3 | 0.5
O=C(CSc1nc(=O)n(CCN2CCOCC2)c2c1CCCC2)Nc1cccc([N+](=O)[O-])c1 | 2.5 | 7.6 | 19.1* | 2.7 | 6.1 | -3.4 | -1.5
O=C(NCc1ccc(F)cc1)C1CCCN1S(=O)(=O)c1cccc2nsnc12 (stereo unspecified) | -2.1 | 5.3 | -5.2 | 3.4 | 6.3 | x | x
CC(=O)N1CCSc2ccc(S(=O)(=O)NCCc3cccc(C)c3)cc21 | 16.1* | -7.3 | -3.2 | -8.0 | 5.3 | -1.2 | -1.5
COc1ccc(S(=O)(=O)NCC(=O)NCc2cc(=O)n(C)c(=O)n2C)cc1C | 9.9* | 13.0 | -5.4 | 4.8 | 6.7 | -4.8 | 0.5
CCOc1ccc(/C=C2\CCC(C3CCCC3)C2=O)cc1 (stereo unspecified) | 9.9* | 17.5 | -6.3 | -3.1 | 1.6 | -8.5 | -4.8
COc1ccc(NC(=O)COc2ccc(/C=N/O)cc2OC)cc1 | -0.3 | -5.3 | -5.5 | -8.6 | 2.4 | x | x
COc1ccccc1C(=O)N1CC(=O)Nc2ccc(F)cc2C1c1ccccc1 (stereo unspecified) | 9.6* | 12.3 | 3.4 | 7.9 | -0.5 | -9.5 | -2.1
COc1ccc(C(=O)NNC(=O)c2snnc2C)cc1 | 3.5 | 6.1 | -1.8 | 18.8 | 4.5 | x | x
Cc1ccc(C(=O)NC(C)CCc2ccccc2)cc1[N+](=O)[O-] (stereo unspecified) | 12.7* | -11.3 | 2.9 | 6.4 | 4.5 | -2.4 | -2.5
CN(C)/C(=N\S(=O)(=O)c1ccccc1)c1ccccc1 | 0.2 | 0.0 | -0.8 | 6.8 | 2.7 | x | x
CC(=O)Nc1ccc(NC(=O)CCCSc2nc3ccccc3[nH]2)cc1 | 12.5* | 6.4 | 1.6 | -1.6 | -10.8 | 5.2 | 5.0
CSc1ccc(NC(=O)C2(C)CCN2C(=O)c2cc(C)n(C)n2)cc1 (stereo unspecified) | 2.9 | 4.9 | -4.6 | x | x | x | x
CCOc1ccc(Cl)cc1-c1cc(C(=O)Nc2ccc(Br)cc2)[nH]n1 | -1.3 | -6.6 | 3.9 | x | x | x | x
Cc1cn([C@H]2C[C@H](O)[C@@H](CNC(=O)[C@H](N)C3CC3)O2)c(=O)[nH]c1=O | -3.3 | 8.9 | 0.1 | x | x | x | x
SMILES | PLCg1 inh | sPLA2-III inh | PLCb3 inh | proCasp7 act | proCasp3 act | PLCgamma1 ctr | PLCb3 confirm
C=C(C)[C@@H]1CC[C@]2(C(=O)O)CC[C@]3(C)C(CCC4[C@@]5(C)CC[C@H](O)C(C)(C)C5CC[C@]43C)C12 (stereo partly specified) | 9.5* | 12.5 | 7.2 | 7.0 | 7.0 | -3.1 | -1.3
CC(C(=O)N=Nc1c(O)[nH]c2ccccc12)n1cnc2ccccc2c1=O (stereo unspecified) | 10.4* | -5.4 | 15.7* | -4.1 | 10.6 | -1.1 | 0.6
C/C=C(\C)CN1CCCC(CO)(Cc2ccccc2)C1 (stereo unspecified) | 12.0* | -3.7 | -4.8 | 0.5 | -0.5 | -1.6 | 0.1
CCOC(=O)c1cc(-c2csc(Nc3c(C)cc(C)cc3C)n2)on1 | 9.8* | -5.3 | 1.5 | 15.1 | 2.2 | -7.8 | -4.4
Cc1nc2ccc(S(=O)(=O)NCC(=O)NCc3ccc4c(c3)OCO4)cc2s1 | 5.3 | 8.8 | 12.4* | -9.7 | -1.8 | -8.3 | -3.5
O=C1C[C@@H](C(=O)Nc2ccc(Cl)cc2)[C@@H](c2ccccc2)O1 | -0.4 | -6.2 | 0.5 | x | x | x | x
O=C1NC2(CCCCC2)Cc2ccccc21 | -0.7 | -4.2 | 2.1 | -11.4 | 2.4 | x | x
O=C1COc2ccc(C(=O)COc3ccc([N+](=O)[O-])cc3)cc2N1 | 4.4 | -2.5 | -2.3 | -4.4 | 7.5 | x | x
C=CCn1c(SCC(=O)c2[nH]c(C)c(C(=O)OCC)c2C)nc2scc(-c3ccc(OC)c(OC)c3)c2c1=O | 6.2 | -17.3 | 10.6* | 2.7 | -2.9 | -9.1 | -1.5
Cc1ccc2nc(NC(=S)NC(=O)c3ccc(OC(C)C)cc3)sc2c1 | -0.8 | 9.5 | -6.7 | 1.6 | -6.4 | x | x
O=C(COC(=O)c1cccs1)NCc1ccc2c(c1)OCO2 | 10.4* | -3.5 | 1.9 | 5.2 | 13.7 | -5.6 | -2.6
CCOC(=O)c1ccc(NC(=S)NCc2ccco2)cc1 | 1.9 | -1.0 | -7.1 | 3.5 | -0.9 | x | x
Cc1ccc(CN2CCN(/N=C/c3sccc3C)CC2)c(C)c1 | 10.9* | 12.6 | 6.5 | -1.6 | -6.5 | 0.2 | -0.1
Cc1ccc(NC(=O)Cn2sc3nc(C)cc(C)c3c2=O)c(Cl)c1 | 13.2* | 11.4 | -0.9 | -33.7 | -18.6 | -5.8 | -2.3
COc1ccc2c(c1)-c1c(ssc1=S)C(C)(C)N2S(=O)(=O)c1ccc(C)cc1 | 1.0 | 13.1 | 1.5 | 0.0 | 1.1 | x | x
COc1ccc2c(c1)OC(=O)CC2c1cc(OC)c(OC)c(OC)c1 (stereo unspecified) | 10.8* | 8.2 | 8.1 | 7.3 | 3.9 | -3.6 | -11.4
Cc1ccc(NC(=S)N2CCN(c3ccccn3)CC2)cc1C | 10.8* | 18.1 | 0.0 | -1.4 | -6.1 | -0.9 | 2.1
Cc1ccc([N+](=O)[O-])cc1-c1[nH]c(-c2ccc(O)c(O)c2)nc1-c1ccccc1 | 9.7* | 13.4 | 7.5 | -8.8 | -5.4 | 3.8 | 6.7
CC(=O)c1ccc(OCC(O)COc2ccc(C(C)=O)cc2)cc1 | 11.2* | -0.2 | 9.0 | -0.2 | 2.0 | 0.6 | 3.7
